The subject of one data set is Rattus norvegicus. Kind of data set: Anti-hepatitis activity in ANIT-induced po dosed Sprague-Dawley rat model of cholestasis assessed as reduction in serum total bilirubin level administered 30 mins prior to ANIT challenge and subsequent dosing at 8, 22, 32, and 46 hrs post ANIT challenge and measured 48 hrs post ANIT challenge. The class given is functional, organism-based. In short, it runs like this:
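Male SD rats, 6 weeks old, fasted 12 h, 6 per group. Cholestasis induced by ANIT 50 mg/kg ip in olive oil. Test agents were given in water; UDCA 100 mg/kg was given orally in CMC-Na. Dosing at 30 min before and 8, 22, 32 and 46 h after ANIT. Serum taken from the abdominal aorta under chloral hydrate anesthesia at 48 h; total bilirubin measured with an assay kit.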

Data set [1] is described as follows: Half life in Sprague-Dawley rat plasma at 5 mM by HPLC analysis. The format is ADME, cell-free. In short, it runs like this:
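Jejunum and liver homogenates from male SD rats in pH 7.4 PBS, adjusted to 200 µg/mL protein, and rat plasma. Each incubated with compound at 5 mM at 37 °C.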

Data set [2] concerns the target T1, Solute carrier family 15 member 1 (Rattus norvegicus, UniProt P51574).
T1 sequence (P51574 whole entry): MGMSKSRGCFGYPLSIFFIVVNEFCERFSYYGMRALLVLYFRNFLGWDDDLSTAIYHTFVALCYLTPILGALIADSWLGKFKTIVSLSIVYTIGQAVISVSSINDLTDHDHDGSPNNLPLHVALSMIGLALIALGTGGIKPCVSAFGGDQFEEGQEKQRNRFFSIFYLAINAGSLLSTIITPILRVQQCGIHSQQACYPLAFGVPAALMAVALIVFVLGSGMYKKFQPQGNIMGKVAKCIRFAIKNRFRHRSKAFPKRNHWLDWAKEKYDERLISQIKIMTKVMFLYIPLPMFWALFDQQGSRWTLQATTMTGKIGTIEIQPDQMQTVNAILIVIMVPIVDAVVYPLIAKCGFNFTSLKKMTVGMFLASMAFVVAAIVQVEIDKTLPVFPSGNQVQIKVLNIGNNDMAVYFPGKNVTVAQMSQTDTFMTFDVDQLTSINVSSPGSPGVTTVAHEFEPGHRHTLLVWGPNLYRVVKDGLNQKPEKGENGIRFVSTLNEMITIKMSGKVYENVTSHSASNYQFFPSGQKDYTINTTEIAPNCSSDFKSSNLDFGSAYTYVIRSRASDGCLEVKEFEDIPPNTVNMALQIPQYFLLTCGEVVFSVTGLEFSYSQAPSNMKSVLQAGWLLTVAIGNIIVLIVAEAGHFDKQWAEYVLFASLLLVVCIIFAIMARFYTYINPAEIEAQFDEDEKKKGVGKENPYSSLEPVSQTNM
The experiment in a line: Substrate activity at PEPT1 in Sprague-Dawley rat jejunum assessed as effective permeability at 5 mM measured after 15 to 120 mins by HPLC analysis. The format is ADME, tissue-based. The settings on record: 5000 µM. Put shortly:
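In situ single-pass jejunal perfusion in fasted (12 h) male SD rats anaesthetised with urethane 1.5 g/kg i.p. About 10 cm of jejunum was perfused at 0.2 mL/min with pH 6.0 HEPES buffer containing 5 mM compound. Outflow was collected 15–120 min after steady state and assayed by HPLC. Peff was calculated from outlet/inlet concentration and volume ratios and segment radius and length.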

The nature of data set [3]: Half life in pH 6.8 simulated intestinal fluid at 5 mM by HPLC analysis. The format is ADME. In short, it runs like this:
(§1)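 Compound at 5 mM in 0.1 M HCl, pH 4.5 acetate buffer, pH 5.8/6.8/7.2 phosphate buffers, SGF (pH 1.2) and SIF (pH 6.8), prepared per Chinese Pharmacopoeia. Samples taken at 0-20 h and analyzed by HPLC-UV. k = 2.303×slope of log C versus time; t1/2 = 0.693/k.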

Data set [4] can be described thus: Half life in pH 6.8 phosphate buffer at 5 mM by HPLC analysis. The class given is physicochemical. In short, it runs like this:
as §1

Data set [5] is described as follows: Apparent permeability across human Caco2 cells at 0.5 mM measured after 5 to 60 mins by UPLC-MS/MS analysis. As to conditions: caco-2, 500 µM. The class given is ADME, cell-based. Put shortly:
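Caco-2 cells grown on 0.4 µm transwell inserts; monolayers used only with TEER >300 Ω/cm². Compound at 0.5 mM in apical pH 6.0 HBSS, basolateral pH 7.4 HBSS, 37 °C. Basolateral samples taken at 5, 15, 30, 45 and 60 min. Quantified by UPLC-MS/MS; Papp from steady-state flux, area and initial donor concentration. Three repeats.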

Data set [6] has as its target T2, Solute carrier organic anion transporter family member 2B1 (Homo sapiens, UniProt O94956).
T2 sequence (O94956 whole entry): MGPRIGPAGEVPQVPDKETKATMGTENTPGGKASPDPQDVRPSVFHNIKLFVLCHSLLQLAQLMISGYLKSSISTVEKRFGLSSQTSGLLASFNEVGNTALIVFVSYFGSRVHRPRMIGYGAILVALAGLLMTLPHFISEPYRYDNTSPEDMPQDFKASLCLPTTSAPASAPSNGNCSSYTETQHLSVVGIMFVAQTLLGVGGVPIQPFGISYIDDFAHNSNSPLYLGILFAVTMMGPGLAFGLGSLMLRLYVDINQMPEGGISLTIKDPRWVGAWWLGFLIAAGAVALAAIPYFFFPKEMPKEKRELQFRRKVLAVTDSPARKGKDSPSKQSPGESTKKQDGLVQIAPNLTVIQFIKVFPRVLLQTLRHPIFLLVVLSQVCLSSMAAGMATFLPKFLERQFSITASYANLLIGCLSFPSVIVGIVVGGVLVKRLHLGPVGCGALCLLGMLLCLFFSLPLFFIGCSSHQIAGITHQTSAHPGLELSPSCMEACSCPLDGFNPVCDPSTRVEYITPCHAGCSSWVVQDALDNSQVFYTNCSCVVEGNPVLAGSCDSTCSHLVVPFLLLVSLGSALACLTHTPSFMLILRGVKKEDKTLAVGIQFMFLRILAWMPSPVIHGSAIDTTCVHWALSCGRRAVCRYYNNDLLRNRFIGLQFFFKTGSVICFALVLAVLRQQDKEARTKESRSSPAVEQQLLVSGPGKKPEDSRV
The experiment in a line: Substrate activity at OATPB in human Caco2 cells assessed as protein-mediated drug uptake at 0.5 mM measured after 10 mins in absence of OATPB substrate captopril by UPLC-MS/MS analysis. As to conditions: caco-2, 10 min, 500 µM.

A short description of data set [7]: Half life in 0.1 M HCl at 5 mM by HPLC analysis. The format is physicochemical. Put shortly: as §1
Data set [8] can be described thus: Half life in pH 5.8 phosphate buffer at 5 mM by HPLC analysis. The class given is physicochemical. In short, it runs like this:
as §1

For orientation: half-life means the time needed for the level to fall by half in the phase considered. Regarding `O=C1N[C@@H](CO)C(=O)N2C[C@H](O)C[C@@H]12`, in the data set with Rattus norvegicus, the Activity entry was “Dose-dependent effect”. The half-life at 5000 µM in data set [1], in data set [3], in [4], in [7] and in data set [8] was greater than 20 h each time. In addition, the Peff result in data set [2] was “Permeable”. Further, in data set [5], the Papp entry is listed as “Impermeable”. Further, the Drug uptake result in [6] was “Not Active”.

With `CC(C)[C@H](N)C(=O)OC[C@@H]1NC(=O)[C@@H]2C[C@@H](O)CN2C1=O`, the Activity entry in the data set on Rattus norvegicus is “Dose-dependent effect”. The half-life at 5000 µM in data set [1] was 2.9 h; in data set [3], 7.9 h; in data set [4], 7.7 h; in [7] it was greater than 20 h; in data set [8] it was greater than 20 h. Besides, in data set [2], the Peff entry is recorded as “Permeable”. In [5], the Papp entry is on record as “Permeable”. Moreover, the Drug uptake result in data set [6] is on record as “Not Active”.

The record behind these values is ChEMBL document CHEMBL4373712, “Bioactivatable Pseudotripeptidization of Cyclic Dipeptides To Increase the Affinity toward Oligopeptide Transporter 1 for Enhanced Oral Absorption: An Application to Cyclo(l-Hyp-l-Ser) (JBP485)” (J Med Chem, 2019).
